This note sets out measurements from PubChem BioAssay AID504382 (The Scripps Research Institute Molecular Screening Center, 2011).

Structures are written as SMILES. Out of some 2,500 compounds screened, about 460 (18%) were called active.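 How the source made its calls: active means mean activation above a cutoff of low control average plus 3 SD from the earlier screen (cut at about 12% in these data); inactive means the rest.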 These entries were drawn from the full list.

This assay can be described thus: compound fluorescence interference without thin filaments, confirmation, artefact control for cardiac RTF calcium sensitizer project, biochemical (AID 504382). As to conditions: IANBD fluorescence interference counterscreen, buffer, EC20 Ca2+; at 7.2 µM; hits give high values; scaled: EC20 calcium 0, EC100 calcium 100. A digest of the protocol:
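timing = compound incubation 15 min at 25 °C before fluorescence reading | technique = fluorescence at 480 nm excitation, 540 nm emission | evaluation = interference relative to controls | replication = triplicate wells per compound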
For orientation: Counterscreens check selectivity or assay interference.
Turning to `O=C(NCc1ccco1)C1CCC(N2C(=O)C3C4CCC(C4)C3C2=O)CC1` (centres undefined), the fluorescence artifact activation is 0.07% (inactive).

For `CC(=O)C1=C(C)N(CC2CC2)C(=O)N[C@H]1c1ccc(Br)cc1`, the fluorescence artifact activation was 36.6% (active).

Regarding `O=S(=O)(CCN(CCS(=O)(=O)C(F)(F)F)CC1CCCO1)C(F)(F)F` (centres undefined), the fluorescence artifact activation was 0.02% (inactive).

For the molecule `CC(=O)Nc1sc(/C(C#N)=C/c2ccc(Cl)c(Cl)c2)nc1-c1ccc(C)cc1`, the fluorescence artifact activation is -0.03% (inactive).

On to `Cc1ccc(S(=O)(=O)Nc2nc3ccccc3nc2NCc2ccco2)cc1`, for which the fluorescence artifact activation is 2.57% (inactive).

Consider `Cn1cccc1/C=C1\CCC/C(=C\c2cccn2C)C1=O`, for which the fluorescence artifact activation was 0.94% (inactive).

Take `COc1cc(/C=C/C(O)=C/C(=O)/C=C/c2ccc(O)cc2)ccc1O`: the fluorescence artifact activation is 0.51% (inactive).

As for `Cc1cc(-n2c(=O)c(C#N)cc3c(=O)n4ccccc4nc32)no1`, the fluorescence artifact activation was 0.34% (inactive).

Consider `O=C1NC(c2ccccc2)=C(c2nc3ccccc3s2)C(c2ccc(O)cc2)N1` (centres undefined), for which the fluorescence artifact activation was -0.03% (inactive).

Turning to `COc1ccc(C2(CNC(C)=O)CCCC2)cc1OC`, the fluorescence artifact activation was 0.1% (inactive).

As for `O=C(O)c1cccc2c1-c1c(cccc1[N+](=O)[O-])C2`, the fluorescence artifact activation was 706% (active).

On to `COc1cc(/C=C(\C#N)C(=O)c2c[nH]c3ccccc23)cc(OC)c1O`, for which the fluorescence artifact activation is 0.14% (inactive).

Take `CCOC(=O)N1CCC(NC(=O)c2cccs2)CC1`: the fluorescence artifact activation was -0.01% (inactive).

Turning to `CN(/N=C/c1ccc(N(C)C)cc1)C1=NS(=O)(=O)c2ccccc21`, the fluorescence artifact activation is 6.25% (inactive).

Consider `CC(C)NC(=S)N/N=C/c1sc(N2CCCCC2)nc1-c1cccs1`, for which the fluorescence artifact activation was 0.18% (inactive).

For `O=C1c2cccc3c([N+](=O)[O-])ccc(c23)C(=O)N1Cc1cccnc1`, the fluorescence artifact activation was 0.04% (inactive).

`CCN(CC)c1ccc2cc(S(=O)(=O)c3ccc(Cl)cc3)c(=O)oc2c1`: the fluorescence artifact activation was 156% (active).

As to `Cn1c(=O)cc(SCC(=O)NCC2COc3ccccc3O2)c2ccccc21` (centres undefined), the fluorescence artifact activation is 0.03% (inactive).

Consider `CCOC(=O)c1c(C)[nH]c(C2=NNC(=NC(C)COC)SC2)c1C` (centres undefined), for which the fluorescence artifact activation is 22% (active).

For the molecule `COC(=O)N1CCN(S(=O)(=O)c2ccc(F)cc2)CC1`, the fluorescence artifact activation is -0.07% (inactive).

As to `COCCN(CCOC)Cc1c(O)ccc2c1O/C(=C\c1ccco1)C2=O`, the fluorescence artifact activation was 0.11% (inactive).

On to `O=C(O)/C=C/C(=O)NCc1csc2ccccc12`, for which the fluorescence artifact activation is 94.3% (active).

On to `CCN(CC)c1ccc(/C=C(\C#N)C(=O)c2ccc(Br)cc2)cc1`, for which the fluorescence artifact activation is -0.11% (inactive).

As to `CCOC(=O)CN1C(=O)S/C(=C/C=C/c2ccc(N(C)C)cc2)C1=O`, the fluorescence artifact activation was -0.03% (inactive).

Take `CCOC(=O)/C(=C/C=C1\Sc2cc(C)c(C)cc2N1CC)C(C)=O`: the fluorescence artifact activation was 0.02% (inactive).

For the molecule `CC(C)CC[n+]1ccccc1/C=C/c1ccc(N(C)C)cc1`, the fluorescence artifact activation is -0.07% (inactive).

Consider `COc1ccc(/C=C2\Oc3cc(OCC(=O)N4CCC(C(=O)O)CC4)ccc3C2=O)c(OC)c1`, for which the fluorescence artifact activation was 84% (active).

Regarding `CCOC(=O)COc1c(Cl)cc(C2NC(=S)NC(c3ccccc3)=C2C(C)=O)cc1OC` (centres undefined), the fluorescence artifact activation was 6.87% (inactive).

As for `CN1CCCc2cc3c(C(F)(F)F)cc(=O)oc3nc21`, the fluorescence artifact activation was 1.21% (inactive).

For the molecule `CCN(CC(=O)N1CCCC1)S(=O)(=O)c1ccc(OC)cc1`, the fluorescence artifact activation is 87% (active).

With `CCN(CC)c1ccc2oc(=O)c(C)nc2c1`, the fluorescence artifact activation is 124% (active).

As for `Cc1oc(-c2cc3c(cc2Cl)OCO3)nc1CN1CCCC(C(=O)N2CCOCC2)C1` (centres undefined), the fluorescence artifact activation was 190% (active).

As to `CN(C)c1ccc(C2C=C(c3ccc(Cl)cc3OC(F)F)Nc3ncnn32)cc1` (centres undefined), the fluorescence artifact activation is 28.8% (active).

For the molecule `Cn1cc(/C=C/c2cc[n+](C)cc2)c2cc(Cl)ccc21`, the fluorescence artifact activation was 0.1% (inactive).

Consider `COc1ccc(-c2ccc(C3C(C#N)=C(N)Oc4n[nH]c(C)c43)o2)cc1` (centres undefined), for which the fluorescence artifact activation was 14.3% (active).

As to `Cc1ccc[n+](-c2nc3ccccc3nc2[N-]S(=O)(=O)c2ccccc2)c1`, the fluorescence artifact activation is 17.5% (active).

As to `CCCn1c(CN2CCN(C(=O)OCC)CC2)nc2cc(NC(=O)CC)ccc21`, the fluorescence artifact activation is 0.01% (inactive).

Take `O=c1ccc2cc3c4c(c2o1)CCCN4CCC3`: the fluorescence artifact activation was 9.87% (inactive).

With `O=C(NCCOc1ccccc1Cl)C(=O)Nc1ccccc1`, the fluorescence artifact activation is 0.07% (inactive).

Take `CN(C)c1ccc(/C=C/c2nc3ccccc3c(=O)[nH]2)cc1`: the fluorescence artifact activation is 0.27% (inactive).

Consider `Cn1nc([N+](=O)[O-])c(C(C#N)c2ccccn2)c(Cl)c1=O` (centres undefined), for which the fluorescence artifact activation was -0.03% (inactive).

Take `Cn1cc(C2=C(c3ccc(Cl)cc3Cl)C(=O)NC2=O)c2ccccc21`: the fluorescence artifact activation is 12.7% (active).

On to `CCCCc1ccc(NC(=O)N2CCNC(=O)C2CC(=O)Nc2ccsc2C(=O)OC)cc1` (centres undefined), for which the fluorescence artifact activation is -0.11% (inactive).

Regarding `O=C(CN1C(=O)c2ccccc2C1=O)NCc1ccc(N2CCOCC2)cc1`, the fluorescence artifact activation is 1.1% (inactive).

On to `O=c1c(/C=N/Nc2ccccc2)c(Sc2nnnn2-c2ccccc2)nc2ccccn12`, for which the fluorescence artifact activation is -0.06% (inactive).

For the molecule `Cc1ccc2c(C(=O)CN3CCC(C(N)=O)CC3)c(C)[nH]c2c1`, the fluorescence artifact activation was 9.54% (inactive).

Consider `COc1ccc(/C=N/NC(=O)c2cc(OC)c(OC)c(OC)c2)cc1CN1CCc2cc(OC)c(OC)cc2C1C` (centres undefined), for which the fluorescence artifact activation is 7.53% (inactive).

On to `C[C@H](CO)N1C[C@H](C)[C@@H](CN(C)C(=O)Nc2ccccc2)Oc2ccc(NC(=O)Nc3ccc4c(c3)OCO4)cc2C1=O`, for which the fluorescence artifact activation is -0.07% (inactive).

As to `Cn1c(=O)c2cc(NCc3ccccc3)nnc2n(C)c1=O`, the fluorescence artifact activation was 0.34% (inactive).

For `Cc1ccc(C(C(=O)NC(C)(C)C)N(C(=O)c2csnn2)C2CC2)cc1` (centres undefined), the fluorescence artifact activation is 34.2% (active).

For the molecule `N=c1oc2c3c4c(cc2cc1C(=O)Nc1ccccc1)CCCN4CCC3`, the fluorescence artifact activation was 4.85% (inactive).

In the case of `CCOC(=O)C1CCCN(C2=NC(=O)/C(=C/c3ccc(N(C)C)cc3)S2)C1` (centres undefined), the fluorescence artifact activation is 0.84% (inactive).

Turning to `CC1(C)CC(CC(=O)Nc2nccs2)(c2ccccc2)CCO1` (centres undefined), the fluorescence artifact activation was 239% (active).

In the case of `CN(C)S(=O)(=O)c1ccc(C(=O)Oc2cc(=O)[nH]c3ccccc23)cc1`, the fluorescence artifact activation was 0.2% (inactive).

On to `CCN(CC)c1ccc(/C=C2\C(=O)c3ccc(C(=O)O)cc3C2=O)cc1`, for which the fluorescence artifact activation is 8.82% (inactive).

As to `Cc1ccc(N=Nc2c(O)[nH]c3ccc(F)cc23)cc1`, the fluorescence artifact activation is 6.29% (inactive).

With `O=C(N1CCOCC1)N1CCC(n2nnc3ccccc32)CC1`, the fluorescence artifact activation is 0.06% (inactive).

Regarding `COc1ccc(Nc2nc3ccc(C)cc3cc2C#N)c(OC)c1`, the fluorescence artifact activation was 0.04% (inactive).

Take `CCN=C(NC#N)SCc1c(F)cccc1Cl`: the fluorescence artifact activation was 0.17% (inactive).

On to `Cc1cccc(C)c1-n1c(C)nn(-c2ncc(C(F)(F)F)cc2Cl)c1=O`, for which the fluorescence artifact activation is 0.09% (inactive).

`Cc1ccc(SCC(=O)OCC(=O)NCc2cccs2)cc1`: the fluorescence artifact activation is 2.52% (inactive).

With `C=CCNc1oc(COc2ccc(C)cc2)nc1C#N`, the fluorescence artifact activation was 3.74% (inactive).

`Cn1c(/C(C#N)=C/c2ccc(-c3ccc(S(N)(=O)=O)cc3)o2)nc2ccccc21`: the fluorescence artifact activation was 0.08% (inactive).

In the case of `O=C(NCc1ccccc1)C1(c2cccc(F)c2)CCCC1`, the fluorescence artifact activation was 0.26% (inactive).

Take `O=C1c2ccccc2C(=O)N1c1ccc(Cc2ccncc2)cc1`: the fluorescence artifact activation was 5.28% (inactive).

As to `CCN1C(=O)/C(=C\C=C2/C=CC=CN2CC)SC1=S`, the fluorescence artifact activation is 104% (active).

Regarding `C=CCOc1ccc(CNc2ccc3[nH]c(=O)[nH]c3c2)cc1OCC`, the fluorescence artifact activation is 5.69% (inactive).

For `Cc1ccc(S(=O)(=O)N2CCOCC2)cc1C(=O)N1C(=O)c2cccc(N)c2C1=O`, the fluorescence artifact activation was 0.13% (inactive).

Consider `CCc1ccc(/C=C2\Oc3c(ccc(O)c3CN3CCN(C)CC3)C2=O)cc1`, for which the fluorescence artifact activation was -0.01% (inactive).

As to `CCN1/C(=C\c2ccc3cc(C)ccc3[n+]2CC)Sc2cc(C)c(C)cc21`, the fluorescence artifact activation was 0.1% (inactive).

For the molecule `CCCN(CCC)c1nc2c(C)cccn2c(=O)c1/C=C1/SC(=S)N(Cc2ccco2)C1=O`, the fluorescence artifact activation was 0.05% (inactive).

`CCOC(=O)c1cnc2c(C)c(Cl)ccc2c1N1CCOCC1`: the fluorescence artifact activation is 28.3% (active).

With `CCc1ccc(Nc2n[n+](-c3ccccc3)c(-c3ccc(N(CC)CC)cc3)s2)cc1`, the fluorescence artifact activation was -0.01% (inactive).

`CC(=O)c1ccc2noc(-c3ccc(C)cc3)c2c1`: the fluorescence artifact activation was 0.23% (inactive).

For `N#C/C(=C/c1ccc(N2CCOCC2)o1)c1ccc(Cl)cc1`, the fluorescence artifact activation is 0% (inactive).

In the case of `O=C(O)c1cc(NCc2ccc(F)cc2)ccc1N1CCOCC1`, the fluorescence artifact activation was 18.7% (active).

On to `CC(Oc1ccc(F)cc1)C(=O)Nc1sc2c(c1C(=O)NCc1cccnc1)CCCC2` (centres undefined), for which the fluorescence artifact activation is 9.94% (inactive).

For the molecule `CC(O)c1cccc(N=Cc2ccc3ccccc3c2O)c1` (centres undefined), the fluorescence artifact activation is 6.46% (inactive).

For the molecule `CCN(CC)c1ccc2cc(C=O)c(=O)oc2c1`, the fluorescence artifact activation is 5.57% (inactive).

As for `O=C(NC(=S)NCC1CCCO1)C(c1ccccc1)c1ccccc1` (centres undefined), the fluorescence artifact activation was 0.17% (inactive).

On to `C/C(=N/NS(=O)(=O)c1ccccc1)c1ccc(NC(=O)C2CC2)cc1`, for which the fluorescence artifact activation was 6.01% (inactive).

As for `COc1ccc(OC)c(-n2nnnc2SCC(=O)NCCc2ccccc2)c1`, the fluorescence artifact activation was 3.03% (inactive).

In the case of `CSc1nc(C)nc(N/C=C(\C#N)S(=O)(=O)c2ccccc2Cl)n1`, the fluorescence artifact activation was 0.27% (inactive).

Turning to `CCOc1ccc(CN2CCN(C/C=C/c3ccc(OC)cc3)CC2CCO)cc1` (centres undefined), the fluorescence artifact activation is 0.09% (inactive).

In the case of `Fc1ccc(CN2CCCN(C(=S)Nc3ccc(F)cc3)CC2)cc1`, the fluorescence artifact activation is 17.4% (active).

In the case of `CCCCCCN1C=CC(=C/C=C(\C#N)C(=O)OCC)C=C1`, the fluorescence artifact activation was 168% (active).

Consider `Cc1cc(C)c(/C=C2\C(=O)Nc3ccccc32)[nH]1`, for which the fluorescence artifact activation was 4.55% (inactive).

Take `O=C(Nc1ccc(C(=O)N2CCOCC2)cc1)Nc1cccc(Cl)c1`: the fluorescence artifact activation is 8.09% (inactive).

As for `C=CCOc1ccccc1CNc1cccc(F)c1`, the fluorescence artifact activation is 1.22% (inactive).

Turning to `O=c1oc2c(O)cccc2cc1-c1nc2ccccc2[nH]1`, the fluorescence artifact activation is 0.04% (inactive).

In the case of `CN(C)c1ccc(/C=C2\SC(=O)N(CC(O)Cn3c4ccccc4c4ccccc43)C2=O)cc1` (centres undefined), the fluorescence artifact activation is 5.59% (inactive).

For the molecule `Cc1ccc(-c2nc(NC(=O)CSc3cc(C)c4ccccc4n3)ns2)cc1`, the fluorescence artifact activation was 0.03% (inactive).

As for `COc1ccc(S(=O)(=O)N2CCSC2)cc1C`, the fluorescence artifact activation is 0.17% (inactive).

Turning to `COc1ccc(/C=N/NC(=O)c2cccc([N+](=O)[O-])c2)cc1O`, the fluorescence artifact activation is 0.08% (inactive).
